Source: ChEMBL document CHEMBL1938374, “Synthesis and biological characterization of 3-substituted-1H-indoles as ligands of GluN2B-containing N-methyl-D-aspartate receptors” (J Med Chem, 2011)
Activity calls are given as the source filed them. The rule behind the calls is not given here.

Tests used:
[1] = target: Glutamate receptor ionotropic, NMDA 2B (Rattus norvegicus) (UniProt Q00960); experiment: Displacement of [3H]ifenprodil from GluN2B/NMDA in Wistar rat cerebral cortex at 10 uM after 120 mins by scintillation counting; type: tissue-based
Glutamate receptor ionotropic, NMDA 2B (Rattus norvegicus), sequence (Q00960 27-1482 limits assumed): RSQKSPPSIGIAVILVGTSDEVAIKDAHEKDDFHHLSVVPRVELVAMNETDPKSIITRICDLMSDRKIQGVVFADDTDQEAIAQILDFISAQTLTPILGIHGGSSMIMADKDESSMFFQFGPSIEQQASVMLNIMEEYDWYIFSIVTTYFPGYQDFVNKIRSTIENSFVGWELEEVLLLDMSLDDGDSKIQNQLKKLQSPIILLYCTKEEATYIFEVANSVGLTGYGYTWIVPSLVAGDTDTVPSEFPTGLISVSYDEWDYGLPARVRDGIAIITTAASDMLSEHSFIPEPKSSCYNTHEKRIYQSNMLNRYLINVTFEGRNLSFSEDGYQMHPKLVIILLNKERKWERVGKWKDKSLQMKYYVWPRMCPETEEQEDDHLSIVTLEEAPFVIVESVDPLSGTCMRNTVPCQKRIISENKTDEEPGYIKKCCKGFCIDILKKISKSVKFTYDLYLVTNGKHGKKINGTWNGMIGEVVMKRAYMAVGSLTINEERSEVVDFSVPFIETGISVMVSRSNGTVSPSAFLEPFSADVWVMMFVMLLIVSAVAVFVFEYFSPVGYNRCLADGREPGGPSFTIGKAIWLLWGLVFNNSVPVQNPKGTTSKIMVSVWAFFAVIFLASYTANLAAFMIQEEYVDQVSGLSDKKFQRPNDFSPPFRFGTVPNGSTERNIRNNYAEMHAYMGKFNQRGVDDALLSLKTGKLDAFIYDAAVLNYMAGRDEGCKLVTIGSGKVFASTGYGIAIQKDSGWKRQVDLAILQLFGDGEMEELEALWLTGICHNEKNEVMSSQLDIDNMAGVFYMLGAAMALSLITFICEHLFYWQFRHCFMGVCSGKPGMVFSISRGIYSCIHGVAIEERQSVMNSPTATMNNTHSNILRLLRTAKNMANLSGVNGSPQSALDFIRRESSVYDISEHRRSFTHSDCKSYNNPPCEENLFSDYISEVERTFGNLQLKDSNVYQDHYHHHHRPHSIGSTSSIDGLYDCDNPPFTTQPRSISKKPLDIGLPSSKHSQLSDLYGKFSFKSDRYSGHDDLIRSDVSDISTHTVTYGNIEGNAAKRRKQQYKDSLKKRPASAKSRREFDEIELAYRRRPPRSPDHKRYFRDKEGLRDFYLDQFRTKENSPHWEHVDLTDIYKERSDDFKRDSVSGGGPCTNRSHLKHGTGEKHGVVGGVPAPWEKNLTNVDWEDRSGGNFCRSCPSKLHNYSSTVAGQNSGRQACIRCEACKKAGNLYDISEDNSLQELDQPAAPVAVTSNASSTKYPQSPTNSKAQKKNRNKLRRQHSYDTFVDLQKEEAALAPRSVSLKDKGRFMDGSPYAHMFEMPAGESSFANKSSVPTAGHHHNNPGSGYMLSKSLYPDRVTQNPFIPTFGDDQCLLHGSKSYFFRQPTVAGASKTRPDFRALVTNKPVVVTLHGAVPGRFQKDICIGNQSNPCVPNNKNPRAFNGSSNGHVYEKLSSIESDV

[2] = target: Glutamate receptor ionotropic, NMDA 2B (Rattus norvegicus, UniProt Q00960); experiment: Displacement of [3H]ifenprodil from GluN2B/NMDA in Wistar rat cerebral cortex after 120 mins by scintillation counting; type: tissue-based
Glutamate receptor ionotropic, NMDA 2B, sequence (Q00960 whole entry): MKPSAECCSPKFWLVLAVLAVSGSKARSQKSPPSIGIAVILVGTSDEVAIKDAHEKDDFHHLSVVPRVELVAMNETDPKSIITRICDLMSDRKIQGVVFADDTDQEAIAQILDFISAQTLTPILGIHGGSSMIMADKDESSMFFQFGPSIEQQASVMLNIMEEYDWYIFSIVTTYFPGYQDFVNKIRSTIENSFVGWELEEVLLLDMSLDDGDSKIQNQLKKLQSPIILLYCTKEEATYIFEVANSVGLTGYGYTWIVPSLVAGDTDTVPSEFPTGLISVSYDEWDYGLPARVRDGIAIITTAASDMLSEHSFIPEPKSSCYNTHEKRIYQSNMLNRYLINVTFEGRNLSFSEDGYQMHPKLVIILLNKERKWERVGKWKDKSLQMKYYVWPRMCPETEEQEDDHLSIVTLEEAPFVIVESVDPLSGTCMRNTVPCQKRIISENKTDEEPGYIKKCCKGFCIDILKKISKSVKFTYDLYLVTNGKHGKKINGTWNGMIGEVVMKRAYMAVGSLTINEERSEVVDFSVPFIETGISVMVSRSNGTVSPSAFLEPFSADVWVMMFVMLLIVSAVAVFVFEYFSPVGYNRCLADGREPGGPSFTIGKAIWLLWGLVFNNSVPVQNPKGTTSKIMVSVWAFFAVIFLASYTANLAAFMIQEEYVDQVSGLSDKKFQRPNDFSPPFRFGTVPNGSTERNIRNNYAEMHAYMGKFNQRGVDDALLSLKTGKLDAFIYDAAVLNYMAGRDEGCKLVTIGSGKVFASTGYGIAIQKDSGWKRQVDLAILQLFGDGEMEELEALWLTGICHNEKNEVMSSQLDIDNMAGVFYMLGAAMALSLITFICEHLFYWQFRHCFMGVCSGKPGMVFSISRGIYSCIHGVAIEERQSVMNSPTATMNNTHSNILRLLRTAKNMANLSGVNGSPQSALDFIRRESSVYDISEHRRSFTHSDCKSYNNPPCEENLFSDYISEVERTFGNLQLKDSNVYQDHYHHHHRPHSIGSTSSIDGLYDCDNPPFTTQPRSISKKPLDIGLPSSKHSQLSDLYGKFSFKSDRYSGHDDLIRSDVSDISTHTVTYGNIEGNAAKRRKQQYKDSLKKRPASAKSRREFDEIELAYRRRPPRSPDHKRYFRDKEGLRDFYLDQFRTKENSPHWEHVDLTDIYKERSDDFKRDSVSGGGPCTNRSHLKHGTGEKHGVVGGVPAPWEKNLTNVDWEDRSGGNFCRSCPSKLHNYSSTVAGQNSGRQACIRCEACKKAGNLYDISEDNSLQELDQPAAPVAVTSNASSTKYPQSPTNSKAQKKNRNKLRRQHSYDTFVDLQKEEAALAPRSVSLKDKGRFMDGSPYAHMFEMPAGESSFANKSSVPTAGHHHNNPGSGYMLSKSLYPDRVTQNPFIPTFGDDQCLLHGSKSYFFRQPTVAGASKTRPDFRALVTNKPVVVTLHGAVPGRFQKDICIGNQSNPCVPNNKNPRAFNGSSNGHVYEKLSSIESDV

Mus musculus [3] = experiment: Anticonvulsant activity in DBA/2 mouse assessed as inhibition of audiogenic clonic seizures administered as ip, 30 mins prior to auditory stimulation measured for 60 secs; type: functional; conditions: DBA/2, ip
Outline: (§1)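 Seizure ED50 values, in μmol/kg, were computed by the Litchfield and Wilcoxon method. At least 32 animals went into each ED50, and 95% confidence limits are reported.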

Mus musculus [4] = experiment: Anticonvulsant activity in DBA/2 mouse assessed as inhibition of audiogenic tonic seizures administered as ip, 30 mins prior to auditory stimulation measured for 60 secs; type: functional; conditions: DBA/2, ip; outline: as §1
[5] = target: Sigma non-opioid intracellular receptor 1 (Cavia porcellus, UniProt Q60492); experiment: Displacement of [3H](+)pentazocine from sigma 1 receptor in guinea pig brain membrane after 150 mins by liquid scintillation counting; type: cell membranes
Sigma non-opioid intracellular receptor 1, sequence (Q60492 whole entry): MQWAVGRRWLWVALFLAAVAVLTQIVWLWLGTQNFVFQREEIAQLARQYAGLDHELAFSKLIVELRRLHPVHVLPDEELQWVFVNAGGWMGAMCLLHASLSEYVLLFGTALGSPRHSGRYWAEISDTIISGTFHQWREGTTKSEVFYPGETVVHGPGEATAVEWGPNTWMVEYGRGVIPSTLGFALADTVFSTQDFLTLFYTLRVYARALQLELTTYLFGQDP

[6] = target: Glutamate receptor ionotropic, NMDA 2B (Mus musculus) (UniProt Q01097); experiment: Antagonist activity at GluN2B/NMDA in FVB mouse CA1 pyramidal neurons assessed as reduction in NMDA-mediated inward current at 10 uM measured for 5 mins by whole-cell patch clamp assay in presence of glycine and tetrodotoxin; type: functional, cell-based; conditions: Pyramidal neuron
Glutamate receptor ionotropic, NMDA 2B (Mus musculus), sequence (Q01097 whole entry): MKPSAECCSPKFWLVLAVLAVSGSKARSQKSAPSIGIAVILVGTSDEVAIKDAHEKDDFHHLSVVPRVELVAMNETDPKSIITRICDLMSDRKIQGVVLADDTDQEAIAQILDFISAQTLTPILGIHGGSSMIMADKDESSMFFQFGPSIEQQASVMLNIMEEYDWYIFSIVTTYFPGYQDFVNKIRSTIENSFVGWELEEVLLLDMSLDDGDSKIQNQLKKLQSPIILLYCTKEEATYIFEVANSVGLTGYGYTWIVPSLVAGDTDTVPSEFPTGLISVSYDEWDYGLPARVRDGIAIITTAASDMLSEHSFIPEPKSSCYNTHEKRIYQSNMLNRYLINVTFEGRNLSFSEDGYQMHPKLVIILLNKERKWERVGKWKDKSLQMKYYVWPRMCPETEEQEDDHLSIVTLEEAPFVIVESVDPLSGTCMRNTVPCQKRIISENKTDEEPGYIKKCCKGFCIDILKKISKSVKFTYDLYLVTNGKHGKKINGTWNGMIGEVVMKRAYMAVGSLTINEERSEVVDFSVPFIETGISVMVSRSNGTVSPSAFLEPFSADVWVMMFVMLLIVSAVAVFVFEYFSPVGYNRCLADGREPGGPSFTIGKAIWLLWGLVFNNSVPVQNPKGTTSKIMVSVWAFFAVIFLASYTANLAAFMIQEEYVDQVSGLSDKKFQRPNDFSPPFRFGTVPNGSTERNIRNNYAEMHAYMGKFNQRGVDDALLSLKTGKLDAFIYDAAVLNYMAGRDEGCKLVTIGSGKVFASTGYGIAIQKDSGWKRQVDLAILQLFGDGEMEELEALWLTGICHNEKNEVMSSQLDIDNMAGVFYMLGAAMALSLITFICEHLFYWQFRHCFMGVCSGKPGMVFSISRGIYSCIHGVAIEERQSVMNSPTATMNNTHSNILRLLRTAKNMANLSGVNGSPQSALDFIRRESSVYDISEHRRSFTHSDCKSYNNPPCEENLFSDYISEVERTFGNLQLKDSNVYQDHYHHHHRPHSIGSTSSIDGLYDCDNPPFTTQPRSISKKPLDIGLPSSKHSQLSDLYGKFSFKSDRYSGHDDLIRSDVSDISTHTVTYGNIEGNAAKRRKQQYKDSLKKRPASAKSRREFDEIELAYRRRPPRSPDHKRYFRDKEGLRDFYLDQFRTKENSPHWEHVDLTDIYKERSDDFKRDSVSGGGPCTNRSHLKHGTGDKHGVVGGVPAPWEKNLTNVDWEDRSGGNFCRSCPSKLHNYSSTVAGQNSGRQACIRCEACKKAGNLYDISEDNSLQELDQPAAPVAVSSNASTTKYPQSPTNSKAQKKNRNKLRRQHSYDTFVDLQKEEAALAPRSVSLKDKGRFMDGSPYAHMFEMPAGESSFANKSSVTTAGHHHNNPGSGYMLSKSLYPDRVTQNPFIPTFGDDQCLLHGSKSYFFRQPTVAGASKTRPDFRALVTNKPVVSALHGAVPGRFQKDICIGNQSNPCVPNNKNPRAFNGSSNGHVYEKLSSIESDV

[7] = Displacement of [3H]DTG from sigma 2 receptor after 120 mins by liquid scintillation counting in presence of (+)-SKF10,047

Row | Structure (SMILES) | Activity [1] [%] | IC50 [2] [µM] | ED50 (Mus musculus [3]) [µmol/kg] | ED50 (Mus musculus [4]) [µmol/kg] | Ki [5] [µM] | Activity [6] | Ki [7] [µM]
1 | COc1ccc2[nH]cc(C(=O)CN3CCC(Cc4ccccc4)CC3)c2c1 | 86 | – | – | – | – | – | –
2 | COc1cccc2c(C(=O)CN3CCC(Cc4ccccc4)CC3)c[nH]c12 | 62 | 2.91 | 80.3 | 35.8 | – | – | –
3 | O=C(CN1CCN(Cc2ccccc2)CC1)c1c[nH]c2ccccc12 | 14 | – | – | – | – | – | –
4 | O=C(C(=O)N1CCC(Cc2ccccc2)CC1)c1c[nH]c2cc(O)ccc12 | 92 | 0.022 | 84.4 | 38.9 | > 1 | – | –
5 | COc1cccc2[nH]cc(C(=O)C(=O)N3CCC(Cc4ccccc4)CC3)c12 | 14 | – | > 100 | 76.7 | – | – | –
6 | O=C(C(=O)N1CCC(Cc2ccccc2)CC1)c1c[nH]c2ccc(O)cc12 | – | – | – | – | > 1 | – | –
7 | COc1cccc2[nH]cc(C(=O)CN3CCC(Cc4ccccc4)CC3)c12 | 82 | 0.324 | 32.7 | 16.2 | – | – | –
8 | O=C(CN1CCC(Cc2ccccc2)CC1)c1c[nH]c2cccc(O)c12 | 77 | 6.64 | 68.1 | 13.7 | – | – | –
9 | O=C(CN1CCC(Cc2ccccc2)CC1)c1c[nH]c2cc(O)ccc12 | 92 | 0.017 | 95.4 | 53.7 | > 1 | inactive | 0.043
10 | O=C(C(=O)N1CCC(Cc2ccccc2)CC1)c1c[nH]c2cccc(O)c12 | 24 | – | 52.1 | 28.9 | – | – | –
11 | COc1ccc2[nH]cc(C(=O)CN3CCN(Cc4ccccc4)CC3)c2c1 | – | – | 98.7 | 63.8 | – | – | –
12 | COc1ccc2[nH]cc(C(=O)C(=O)N3CCC(Cc4ccccc4)CC3)c2c1 | 9 | – | – | – | – | – | –
13 | O=C(CN1CCC(Cc2ccccc2)CC1)c1c[nH]c2c(O)cccc12 | 72 | 7.14 | > 100 | 53.8 | – | – | –
14 | O=C(CN1CCC(Cc2ccccc2)CC1)c1c[nH]c2ccc(O)cc12 | – | – | – | – | > 1 | Active | 0.0765
15 | O=C(CN1CCN(Cc2ccccc2)CC1)c1c[nH]c2ccc(O)cc12 | 27 | – | > 100 | 44.9 | 0.437 | – | 0.557
16 | COc1cccc2c(C(=O)C(=O)N3CCC(Cc4ccccc4)CC3)c[nH]c12 | 33 | – | 51.4 | 27.4 | – | – | –
17 | O=C(C(=O)N1CCC(Cc2ccccc2)CC1)c1c[nH]c2c(O)cccc12 | 79 | 1.99 | 80.5 | 36.2 | – | – | –
18 | COc1ccc2c(C(=O)C(=O)N3CCC(Cc4ccccc4)CC3)c[nH]c2c1 | – | – | 11.9 | 4.68 | – | – | –
19 | COc1ccc2c(C(=O)CN3CCC(Cc4ccccc4)CC3)c[nH]c2c1 | 4 | – | 67.8 | 30.1 | – | – | –
